Measurements taken from ChEMBL document CHEMBL1147105, “In vitro and in vivo activities of PD 0305970 and PD 0326448, new bacterial gyrase/topoisomerase inhibitors with potent antibacterial activities versus multidrug-resistant gram-positive and fastidious organism groups” (2007).

Experiments:
Streptococcus pneumoniae [1] = assay: Antibacterial activity against penicillin-susceptible Streptococcus pneumoniae; type: functional
Method in brief: (§1)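 Broth microdilution MIC per CLSI guidelines, incubated at 35°C. Cation-adjusted Mueller-Hinton broth for nonfastidious organisms and staphylococci. Streptococci tested in the same broth with 3% lysed horse blood. Anaerobes tested in supplemented Brucella broth inside an anaerobe chamber (5% CO2, 5% H2, 90% N2), read after 48 h. Strains were mainly recent clinical isolates with confirmed identity.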

[2] = system: Parabacteroides distasonis; assay: Antimicrobial activity against Bacteroides distasonis; type: functional
Method in brief: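 Anaerobic broth microdilution MIC following CLSI guidelines, in supplemented Brucella broth. Incubated at 35°C in a chamber under 5% CO2, 5% H2 and 90% N2. Read after 48 h.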

[3] = system: Bacteroides thetaiotaomicron; assay: Antibacterial activity against Bacteroides thetaiotaomicron; type: functional
Method in brief: (§2)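 Anaerobic broth microdilution MIC following CLSI guidelines, in supplemented Brucella broth. Run in an anaerobe chamber under 5% CO2, 5% H2 and 90% N2 at 35°C, and read after 48 h. Reported as MIC range, MIC50 and MIC90.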

Streptococcus pneumoniae [4] = assay: Antibacterial activity against quinolone-resistant Streptococcus pneumoniae SP4333 infected twice daily orally dosed CD1 mouse; type: functional; details: po; for ED50: read-out: PD50
Method in brief: (§3)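 Pneumonia model in CD1 mice (n = 8), anaesthetised with ketamine i.p. Intranasal instillation of 50 μl of broth culture (10^8–10^9 CFU/ml, OD600 0.70), confirmed by plate counts. Oral therapy began 24 h post-challenge. Dosing was either once daily for 1 day or twice daily for 3 days. The result was given as the PD50 (mg/kg).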

[5] = system: Staphylococcus epidermidis; assay: Antibacterial activity against oxacillin-susceptible Staphylococcus epidermidis; type: functional
Method in brief: (§4)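 MIC by CLSI broth microdilution for nonfastidious organisms, in cation-adjusted Mueller-Hinton broth incubated at 35°C.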

Streptococcus viridans = assay: Antibacterial activity against Streptococcus viridans; type: functional
Method in brief: (§5)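 Broth microdilution MIC following CLSI guidelines, in cation-adjusted Mueller-Hinton broth with 3% lysed horse blood. Plates incubated at 35°C. Clinical isolates and reference strains, with identity confirmed by standard microbiological methods.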

Streptococcus pneumoniae [6] = assay: Antibacterial activity against Streptococcus pneumoniae SVI infected once daily orally dosed CD1 mouse; type: functional; details: po; for ED50: read-out: PD50; method in brief: as §3
Klebsiella oxytoca = assay: Antibacterial activity against Klebsiella oxytoca; type: functional
Method in brief: (§6)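 Broth microdilution MIC following CLSI guidelines, in cation-adjusted Mueller-Hinton broth, incubated at 35°C. Recent clinical isolates and reference strains, with identity confirmed by automated and standard microbiological methods. Results reported as MIC range, MIC50 and MIC90.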

Enterococcus faecalis [7] = assay: Antibacterial activity against VanB-resistant Enterococcus faecalis; type: functional; method in brief: as §1
[8] = system: Peptoniphilus asaccharolyticus; assay: Antibacterial activity against Peptostreptococcus asaccharolyticus; type: functional; method in brief: as §2
Listeria monocytogenes = assay: Antibacterial activity against Listeria monocytogenes; type: functional
Method in brief: (§7)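 Broth microdilution MIC following CLSI guidelines, in cation-adjusted Mueller-Hinton broth containing 3% lysed horse blood, incubated at 35°C. Clinical isolates with identity confirmed. Reported as MIC range, MIC50 and MIC90.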

Enterococcus faecalis [9] = assay: Antibacterial efficacy against Enterococcus faecalis MGH2 infected orally dosed CD1 mouse model; type: functional
Method in brief: (§8)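 Sepsis model in female CD1 mice (6–8 weeks, 18–22 g). Lethal i.p. challenge (0.5 ml) at ≥100 median lethal doses. Streptococci were given in Todd-Hewitt broth; other organisms were given with 20% hog gastric mucin. A single oral gavage dose (0.5 ml, in 0.5% methylcellulose) was given at the time of challenge. The PD50 (mg/kg) was calculated by probit analysis.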

Staphylococcus aureus [10] = assay: Antibacterial activity against vancomycin-intermediate Staphylococcus aureus; type: functional; method in brief: as §1
Shigella flexneri = assay: Antibacterial activity against Shigella flexneri; type: functional; method in brief: as §6
Streptococcus sanguinis = assay: Antibacterial activity against Streptococcus sanguis; type: functional; method in brief: as §5
Citrobacter freundii = assay: Antibacterial activity against Citrobacter freundii; type: functional; method in brief: as §6
Streptococcus pneumoniae [11] = assay: Antibacterial efficacy against Streptococcus pneumoniae SVI infected orally dosed CD1 mouse model; type: functional; details: po; for ED50: read-out: PD50; method in brief: as §8
Legionella pneumophila = assay: Antibacterial activity against Legionella pneumophila; type: functional
Method in brief: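 Broth microdilution MIC per CLSI guidelines, run in buffered yeast extract α-ketoglutarate broth at 35°C and read after 48 h.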

Hoylesella oralis = assay: Antibacterial activity against Prevotella oralis; type: functional; method in brief: as §2
Klebsiella aerogenes = assay: Antibacterial activity against Enterobacter aerogenes; type: functional; method in brief: as §6
Streptococcus pneumoniae [12] = assay: Antibacterial activity against levofloxacin-resistant Streptococcus pneumoniae; type: functional; method in brief: as §1
Enterococcus faecalis [13] = assay: Antibacterial activity against VanA-resistant Enterococcus faecalis; type: functional; method in brief: as §1
Enterococcus faecium [14] = assay: Antibacterial activity against VanB-resistant Enterococcus faecium; type: functional; method in brief: as §1
Moraxella catarrhalis = assay: Antibacterial activity against beta-lactamase positive Moraxella catarrhalis; type: functional
Prevotella corporis = assay: Antibacterial activity against Prevotella corporis; type: functional; method in brief: as §2
Staphylococcus aureus [15] = assay: Antibacterial efficacy against methicillin-resistant Staphylococcus aureus SA1417 infected orally dosed CD1 mouse model; type: functional; method in brief: as §8
Streptococcus agalactiae = assay: Antibacterial activity against Streptococcus agalactiae; type: functional; method in brief: as §7
Finegoldia magna = assay: Antibacterial activity against Peptostreptococcus magnus; type: functional; method in brief: as §2
Enterococcus faecium [16] = assay: Antibacterial activity against Enterococcus faecium; type: functional; method in brief: as §1
Anaerococcus prevotii = assay: Antibacterial activity against Peptostreptococcus prevotii; type: functional; method in brief: as §2
[17] = system: Prevotella melaninogenica; assay: Antibacterial activity against Prevotella melaninogenica; type: functional; method in brief: as §2
Streptococcus pneumoniae [18] = assay: Antibacterial activity against penicillin-resistant Streptococcus pneumoniae; type: functional; method in brief: as §1
Neisseria meningitidis = assay: Antibacterial activity against Neisseria meningitidis; type: functional
Method in brief: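 MIC by broth microdilution in gonococcal broth, incubated at 35°C in 5% CO2. Reported as MIC range, MIC50 and MIC90.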

[19] = system: Stenotrophomonas maltophilia; assay: Antibacterial activity against Stenotrophomonas maltophilia; type: functional; method in brief: as §6
Klebsiella pneumoniae = assay: Antibacterial activity against beta-lactamase positive Klebsiella pneumoniae; type: functional; method in brief: as §4
Salmonella typhimurium = assay: Antibacterial activity against Salmonella enterica serovar Typhimurium; type: functional, Salmonella enterica subsp. enterica serovar Typhimurium; method in brief: as §6
Alloiococcus otitis = assay: Antibacterial activity against Alloiococcus otitidis; type: functional
Method in brief: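 MIC by broth microdilution following CLSI guidelines, in cation-adjusted Mueller-Hinton broth with 3% lysed horse blood. Incubated at 35°C and read after 48 h. Reported as MIC range, MIC50 and MIC90.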

Streptococcus equinus = assay: Antibacterial activity against Streptococcus bovis; type: functional; method in brief: as §5

C[C@H]1COc2c(N3CCN(C)CC3)c(F)cc3c(=O)c(C(=O)O)cn1c23.C[C@H]1COc2c(N3CCN(C)CC3)c(F)cc3c(=O)c(C(=O)O)cn1c23.O [LEVOFLOXACIN]
1 µg/mL: MIC90 (Streptococcus pneumoniae [1]) | MIC50 (Streptococcus viridans) | MIC90 (Streptococcus viridans) | MIC50 (Listeria monocytogenes) | MIC90 (Listeria monocytogenes) | MIC (Enterococcus faecalis [9]) | MIC50 (Streptococcus sanguinis) | MIC90 (Streptococcus sanguinis) | MIC50 (Hoylesella oralis) | MIC50 (Klebsiella aerogenes) | MIC50 (Prevotella corporis) | MIC50 (Streptococcus agalactiae) | MIC90 (Streptococcus agalactiae) | MIC50 [17] | MIC90 (Streptococcus pneumoniae [18]) | MIC50 [19]
> 200 mg/kg: ED50 (Streptococcus pneumoniae [4])
0.008 µg/mL: MIC50 (Legionella pneumophila) | MIC50 (Neisseria meningitidis) | MIC90 (Neisseria meningitidis)
8 µg/mL: MIC50 [2] | MIC50 [3]
0.125 µg/mL: MIC [8] | MIC50 (Citrobacter freundii) | MIC (Finegoldia magna) | MIC (Anaerococcus prevotii)
0.015 µg/mL: MIC90 (Legionella pneumophila)
16 µg/mL: MIC50 (Enterococcus faecalis [7]) | MIC (Staphylococcus aureus [10]) | MIC90 (Citrobacter freundii) | MIC50 (Streptococcus pneumoniae [12]) | MIC90 (Streptococcus pneumoniae [12]) | MIC (Enterococcus faecalis [13])
2 µg/mL: MIC90 (Klebsiella oxytoca) | MIC90 (Hoylesella oralis) | MIC90 (Prevotella corporis) | MIC90 [17] | MIC50 (Streptococcus equinus) | MIC90 (Streptococcus equinus)
0.5 µg/mL: MIC50 (Streptococcus pneumoniae [1]) | MIC50 (Streptococcus pneumoniae [18]) | MIC50 (Klebsiella pneumoniae)
69 mg/kg: ED50 (Streptococcus pneumoniae [6]) | ED50 (Streptococcus pneumoniae [11])
0.06 µg/mL: MIC50 (Klebsiella oxytoca) | MIC90 (Shigella flexneri) | MIC90 (Moraxella catarrhalis) | MIC90 (Salmonella typhimurium)
0.25 µg/mL: MIC [5] | MIC (Staphylococcus aureus [15]) | MIC50 (Alloiococcus otitis) | MIC90 (Alloiococcus otitis)
32 µg/mL: MIC90 [2] | MIC90 [3] | MIC90 (Enterococcus faecalis [7]) | MIC90 (Klebsiella aerogenes) | MIC50 (Enterococcus faecium [16]) | MIC90 (Klebsiella pneumoniae)
4 µg/mL: MIC (Enterococcus faecium [14]) | MIC90 [19]
0.03 µg/mL: MIC50 (Shigella flexneri) | MIC50 (Moraxella catarrhalis) | MIC50 (Salmonella typhimurium)
64 µg/mL: MIC90 (Enterococcus faecium [16])

Cc1c(N2CC[C@@H]([C@H](C)N)C2)c(F)cc2c(=O)n(N)c(=O)n(C3CC3)c12
64 µg/mL: MIC90 [19]
19 mg/kg: ED50 (Enterococcus faecalis [9]; read-out: PD50)
16 µg/mL: MIC90 [2] | MIC90 [3] | MIC90 (Citrobacter freundii)
1 µg/mL: MIC50 (Klebsiella oxytoca) | MIC90 (Shigella flexneri) | MIC90 (Hoylesella oralis) | MIC90 (Prevotella corporis) | MIC50 (Enterococcus faecium [16]) | MIC90 [17] | MIC90 (Salmonella typhimurium)
2.7 mg/kg: ED50 (Streptococcus pneumoniae [11])
0.015 µg/mL: MIC (Streptococcus pneumoniae [11])
2.5 mg/kg: ED50 (Staphylococcus aureus [15]; read-out: PD50)
4 µg/mL: MIC50 [2] | MIC50 [3] | MIC50 (Citrobacter freundii) | MIC50 (Klebsiella aerogenes)
3.2 mg/kg: ED50 (Streptococcus pneumoniae [6])
0.25 µg/mL: MIC50 (Enterococcus faecalis [7]) | MIC90 (Enterococcus faecalis [7]) | MIC90 (Listeria monocytogenes) | MIC50 (Legionella pneumophila) | MIC90 (Legionella pneumophila) | MIC50 (Hoylesella oralis) | MIC50 (Moraxella catarrhalis) | MIC50 (Prevotella corporis) | MIC (Staphylococcus aureus [15]) | MIC50 [17] | MIC50 (Neisseria meningitidis)
8 µg/mL: MIC90 (Klebsiella aerogenes) | MIC50 [19] | MIC90 (Klebsiella pneumoniae)
4.1 mg/kg: ED50 (Streptococcus pneumoniae [4])
0.008 µg/mL: MIC (Streptococcus pneumoniae [6]) | MIC90 (Alloiococcus otitis)
0.5 µg/mL: MIC50 (Shigella flexneri) | MIC (Enterococcus faecium [14]) | MIC90 (Moraxella catarrhalis) | MIC90 (Neisseria meningitidis) | MIC50 (Salmonella typhimurium)
0.125 µg/mL: MIC50 (Listeria monocytogenes) | MIC (Enterococcus faecalis [9]) | MIC (Staphylococcus aureus [10]) | MIC (Enterococcus faecalis [13])
0.06 µg/mL: MIC [5] | MIC90 (Streptococcus pneumoniae [12])
0.004 µg/mL: MIC50 (Alloiococcus otitis)
0.03 µg/mL: MIC50 (Streptococcus pneumoniae [1]) | MIC90 (Streptococcus pneumoniae [1]) | MIC (Streptococcus pneumoniae [4]) | MIC50 (Streptococcus viridans) | MIC90 (Streptococcus viridans) | MIC [8] | MIC50 (Streptococcus sanguinis) | MIC90 (Streptococcus sanguinis) | MIC50 (Streptococcus pneumoniae [12]) | MIC50 (Streptococcus agalactiae) | MIC90 (Streptococcus agalactiae) | MIC (Finegoldia magna) | MIC (Anaerococcus prevotii) | MIC50 (Streptococcus pneumoniae [18]) | MIC90 (Streptococcus pneumoniae [18]) | MIC50 (Streptococcus equinus) | MIC90 (Streptococcus equinus)
2 µg/mL: MIC90 (Klebsiella oxytoca) | MIC90 (Enterococcus faecium [16]) | MIC50 (Klebsiella pneumoniae)
